Source: PubChem (several laboratories)
TMEM16A inh: blocks the mouse calcium-activated chloride channel TMEM16A; Q8BHY3; normalized B-score (activity score, 25-100; higher = stronger inhibition) at 10 µM; HEK293 TMEM16A/YFP iodide influx fluorescence, ionomycin; 310,000 tested, 1.2% active;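 active means ratio plate-corrected score three or more library SD toward inhibition, starting fluorescence score within five deviations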;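 further: score derived from kinetic fluorescence span divided by baseline fluorescence per well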
Apaf-1 inh: human Apaf-1 inhibition | O14727 | reconstituted apoptosome caspase-3 activity, DEVD-Rh110 fluorescence | inhibition, % at 20 µM | 330,000 tested, 0.71% active | AID 489030; active means inhibition of at least 40% at 20 µM;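 further: plate controls were DMSO wells for no effect and DEVD-CHO caspase inhibitor wells for full effect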
Target sequence (O14727 whole entry, looked up): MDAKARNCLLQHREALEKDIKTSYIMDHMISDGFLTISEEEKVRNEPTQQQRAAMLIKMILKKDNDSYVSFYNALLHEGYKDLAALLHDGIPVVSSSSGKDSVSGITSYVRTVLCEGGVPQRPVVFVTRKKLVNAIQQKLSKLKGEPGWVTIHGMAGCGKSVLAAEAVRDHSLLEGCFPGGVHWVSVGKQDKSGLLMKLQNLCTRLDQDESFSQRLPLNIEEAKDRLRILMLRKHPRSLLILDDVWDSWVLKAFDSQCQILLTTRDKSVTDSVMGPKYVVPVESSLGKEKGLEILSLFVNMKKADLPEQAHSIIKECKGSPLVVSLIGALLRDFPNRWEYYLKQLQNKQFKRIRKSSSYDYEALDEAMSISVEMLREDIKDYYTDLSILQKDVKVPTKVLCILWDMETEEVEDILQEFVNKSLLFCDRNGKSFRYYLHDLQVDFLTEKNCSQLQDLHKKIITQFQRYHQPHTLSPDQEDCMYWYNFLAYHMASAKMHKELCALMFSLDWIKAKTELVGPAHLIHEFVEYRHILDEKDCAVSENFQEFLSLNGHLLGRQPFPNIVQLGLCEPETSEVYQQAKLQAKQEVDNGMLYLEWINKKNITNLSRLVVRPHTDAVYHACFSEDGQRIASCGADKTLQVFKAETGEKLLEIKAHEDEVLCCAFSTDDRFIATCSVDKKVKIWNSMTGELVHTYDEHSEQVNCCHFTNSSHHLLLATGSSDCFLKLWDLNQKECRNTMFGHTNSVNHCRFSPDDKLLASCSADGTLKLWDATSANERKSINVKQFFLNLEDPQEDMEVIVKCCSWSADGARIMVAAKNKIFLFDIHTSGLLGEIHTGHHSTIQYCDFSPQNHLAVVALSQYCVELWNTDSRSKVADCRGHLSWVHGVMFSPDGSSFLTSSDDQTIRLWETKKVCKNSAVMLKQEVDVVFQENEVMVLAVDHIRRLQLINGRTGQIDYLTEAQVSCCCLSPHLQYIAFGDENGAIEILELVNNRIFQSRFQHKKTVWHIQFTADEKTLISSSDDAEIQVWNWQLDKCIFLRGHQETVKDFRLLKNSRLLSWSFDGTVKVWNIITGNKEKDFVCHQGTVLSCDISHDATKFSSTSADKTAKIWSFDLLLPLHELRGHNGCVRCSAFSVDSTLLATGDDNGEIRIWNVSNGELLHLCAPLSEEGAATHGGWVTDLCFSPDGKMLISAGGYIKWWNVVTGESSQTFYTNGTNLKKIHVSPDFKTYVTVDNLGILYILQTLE
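System: reconstituted apoptosome with Apaf-1, cytochrome c, caspase-9, procaspase-3, dATP; Signal: Rh110 fluorescence intensity; Schedule: 30 min compound preincubation, 50 min activation, room temperature; Reagent: cytochrome c trigger plus (Z-DEVD)2-Rh110 caspase-3 substrate.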
FID counter: displaces DNA intercalator in HCV helicase counter-screen; DNA fluorescent intercalator displacement, fluorescence; inhibition, % at 7.9 µM; 290,000 tested, 0.17% active; AID 1845; in the data active means inhibition above about 37%;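 further: 0% = vehicle and 100% = reference compound; higher means more ethidium bromide displaced from hairpin DNA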
UBC13 polyUb: blocks human UBC13 polyubiquitin chain formation; AID 485273; TR-FRET; inhibition, % at 20 µM; P61088; 330,000 tested, 0.47% active; in the data active means inhibition above about 45%, passing the limit was not always enough
TMEM16A act: activates or potentiates the mouse TMEM16A chloride channel; Q8BHY3; HEK293 TMEM16A/YFP-H148Q/I152L, iodide quench fluorescence; hits give low values; B-score at 10 µM; 340,000 tested, 0.3% active;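 active means fluorescence-ratio B-score plate-corrected deviation score at least 3 library SD below zero, with starting fluorescence score within 5 deviations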;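 further: channel opened by trigger with iodide after compound preincubation; score built on the fluorescence ratio of max minus min over baseline; more negative score means more quench and so TMEM16A activation or potentiation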
Active calls of the source: *; i = inactive; nt = no result given. Rows were chosen to be rich in hits. Some 2.4% of all compounds tested hit in one or more screens of this group.

SMILES	TMEM16A inh	Apaf-1 inh	FID counter	UBC13 polyUb	TMEM16A act
CCCCCCC(=O)N=Nc1c(O)[nH]c2ccc([N+](=O)[O-])cc12	i	-8	-5	0	i
Cc1cccc(C(=O)NC2CCN(CC(=O)Nc3ccccc3Cl)CC2)c1	i	-14	-26	0	i
Cc1ccc(/C=C(\C#N)C(=O)Nc2c(C)cccc2C)s1	i	-12	-5	-8	i
O=C1CNC(=S)N1Cc1ccccc1Cl	i	-1	0	6	i
CC(CC(=O)Nc1ncc([N+](=O)[O-])s1)c1ccccc1 (configuration not stated)	100*	-6	21	-8	i
CCOc1ccc(S(=O)(=O)Nc2ccc(C(=O)N3CCCC3)cc2)cc1	i	6	-34	-2	i
Clc1cccc(CNCCCSc2ncccn2)c1Cl	i	-1	9	4	i
COc1cccc(CC(NC(C)=O)C(=O)NC2CCN(C(=O)c3ccc(Cl)cc3)CC2)c1OC (configuration not stated)	i	-3	-37	-6	i
CC1CCCC(NC(=O)COc2ncnc3ccccc23)C1C (configuration not stated)	nt	3	nt	-4	i
CCCCCCCCCC(=O)N1CCN(c2cc3c(cc2F)c(=O)c(C(=O)O)cn3CC)CC1	i	5	-8	13	-8.6*
CCC(=O)N1c2ccc(S(=O)(=O)CCC(=O)Nc3ccc(OC)cc3OC)cc2CC1C (configuration not stated)	i	5	-33	-10	-42*
O=C(CSc1nccn1Cc1ccccc1)NC1CCCC1	i	-2	-12	2	i
CC(C1CC1)N(Cc1ccccc1)C(=S)Nc1cccc(C(F)(F)F)c1 (configuration not stated)	100*	10	-2	11	i
CC(C(=O)N1CCN(C(=O)c2ccco2)CC1)n1sc2ccccc2c1=O (configuration not stated)	i	-1	-31	2	-45*
O=C(COC(=O)c1ccco1)Nc1ccc([N+](=O)[O-])cc1Cl	nt	0	nt	2	-26*
CCOc1ccc(-n2c(C)cc(/C=C3/C(=N)N4C(=NC3=O)SN=C4S(C)(=O)=O)c2C)cc1	i	17	-34	-18	-6.3*
C=CCn1c(Cc2c(C)[nH]c3ccccc23)nnc1SCC(=O)NCc1ccc(F)cc1	100*	4	-28	-3	i
Cc1nnc(Sc2cc(NCCCO)c([N+](=O)[O-])c3nonc23)s1	nt	nt	4	nt	i
CC(=O)c1ccc(NC(=O)C(=O)c2cn(CC(=O)N3CCCCC3)c3ccccc23)cc1	i	2	5	-6	i
C/C(=C\C(=O)c1ccccc1)NCc1ccc(F)cc1	i	-3	-1	-1	i
COc1ccccc1N(C)S(=O)(=O)c1ccc(Cl)c(C(=O)Nc2ccccc2N2CCOCC2)c1	nt	nt	nt	nt	i
Cc1cc(-c2ccc(N=Nc3c(S(=O)(=O)O)cc4cc(S(=O)(=O)O)cc(N)c4c3O)c(C)c2)ccc1N=Nc1c(S(=O)(=O)O)cc2cc(S(=O)(=O)O)cc(N)c2c1O	i	98*	nt	-19	nt
O=C1CC(c2cccc([N+](=O)[O-])c2)c2ccc3ccccc3c2N1 (configuration not stated)	25*	13	-14	3	i
COc1ccc(/C=C2/C(=O)N(c3ccccc3)N=C2C)cc1Br	i	87*	-4	-63	i
O=C(NCCC1=CCCCC1)c1ccc(Cl)c(S(=O)(=O)N2CCCCC2)c1	25*	21	-35	3	i
SMILES	TMEM16A inh	Apaf-1 inh	FID counter	UBC13 polyUb	TMEM16A act
Cc1cc(SCc2ccc([N+](=O)[O-])cc2)nc(=O)[nH]1	i	0	-9	-10	i
O=C(CN1C(=O)C2CC=CCC2C1=O)NC1CCCc2ccccc21 (configuration not stated)	i	12	-8	-16	-23*
CC(C)N(C(=O)CSc1ncnc2sc(-c3ccccc3)cc12)C(C)C	25*	18	-7	7	i
COc1ccc(CSCCNC(=S)Nc2ccccc2)cc1Cl	i	18	-7	8	i
Cc1ccc(N(C(=O)Nc2ccccc2)C2=NCCC2)cc1	i	-2	-1	-6	i
COc1ccc(-c2nc[nH]c2[N+](=O)[O-])cc1	i	2	-3	-9	i
Cc1sc2ncnc(N3CCC(C(=O)Nc4nc(-c5ccc(F)cc5)cs4)CC3)c2c1C	i	18	nt	-5	i
CC(=O)OCC1O[C@@H](O[C@@H]2C[C@H]3C(C)(C)[C@H](OC(C)=O)CC[C@]3(C)[C@H]3CC[C@]45C[C@]4(CC[C@H]5[C@@H](C)C[C@@H](O)[C@H](O)C(C)(C)O)[C@@]32C)[C@H](O)[C@@H](O)[C@@H]1O (some centres not stated)	100*	25	-53	93*	nt
O=C1CCc2cc(S(=O)(=O)N3CCCCC3)cc3c2N1CC3	i	8	nt	-6	i
CN1C(C(=O)NCc2cccc(Br)c2)CC2Cn3c(nc4cc(Cl)c(Cl)cc43)C21 (configuration not stated)	i	5	nt	11	-4.8*
C/C(=N\NC(=O)c1ccccc1F)c1ccc2c(c1)Nc1ccccc1S2	i	22	2	5	i
COc1ccc(N(CC(O)CN2CCOCC2)S(=O)(=O)c2ccc(C)cc2)cc1 (configuration not stated)	i	2	-4	4	i
CC(O)[C@H]1CNC(=O)C(=O)N1CC1(c2ccccc2)CC1 (some centres not stated)	i	1	nt	-3	i
CCCCCCCNC(=O)C1CC(=O)N(C)C(=Nc2ccc(OC)cc2)S1 (configuration not stated)	i	14	-37	-1	i
NC(=O)CN1C(=O)NC2(CCCc3ccccc32)C1=O (configuration not stated)	i	-21	-2	-2	i
Cc1cc(OC(C)C(=O)NCCc2c[nH]c3ccccc23)c2c(C)cc(=O)oc2c1 (configuration not stated)	i	10	-28	8	-10*
CSc1ccccc1NC(=O)CN(C)Cc1cccc(Cl)c1	i	9	4	8	-39*
CCOc1ccc(S(=O)(=O)Nc2cccc(Cl)c2)cc1	i	1	-9	0	i
CC(=O)NCCOc1nc(N2CCCCC2)nc(N2CCCCC2)n1	i	-6	-37	-5	-7*
C[C@@H]1CCCCCCCCC(=O)OCCN(C(=O)OC(C)(C)C)[C@H](C)CCCCCCCCC(=O)OCCN1C(=O)OC(C)(C)C	nt	4	nt	-11	i
Cc1cc(Cl)ccc1OC(C)C(=O)Nc1ccc(S(=O)(=O)Nc2cnc3ccccc3n2)cc1 (configuration not stated)	100*	0	-19	-15	i
CC(=O)OC1=C(O)C(=O)c2ccccc2C1=O	i	59*	nt	-120	nt
COc1ccc(C2C(C#N)=C(C)NC(C)=C2C(=O)OC(C)C)c(OC)c1 (configuration not stated)	i	12	-14	16	i
COC(=O)C(CC(=O)c1ccccc1)CC(=O)c1ccccc1	i	8	-19	0	i
O=C(CC1NCCNC1=O)NC1Cc2ccccc2C1 (configuration not stated)	i	-6	-14	7	i
